Key:
Format in all cases: functional
MOLT-4 = test: Growth inhibition of human MOLT4 cells at 10 uM after 48 hrs by coulter counter analysis; conditions: MOLT-4, 48 h, read-out: GI
Method in brief: (§1)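 Single-dose NCI 60-line panel screen of test compounds. Cells grown in RPMI 1640 with 10% FBS. Compounds dissolved in DMSO, then diluted in phosphate buffer saline (final DMSO below 1%). Wells run in duplicate at 6 × 10⁴ cells/ml. Controls held PBS and DMSO at matching dilutions. Incubation 48 h at 37 °C under humidified 5% CO2. Cells diluted tenfold in saline and counted by Coulter counter. Percent growth inhibition taken from mean-graph of treated-cell growth.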

RPMI-8226 = test: Growth inhibition of human RPMI8226 cells at 10 uM after 48 hrs by coulter counter analysis; conditions: RPMI-8226, 48 h, read-out: GI; method in brief: as §1
SR = test: Growth inhibition of human SR cells at 10 uM after 48 hrs by coulter counter analysis; conditions: read-out: GI
Method in brief: (§2)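 Single-dose screen in the NCI 60 cell line panel. Cells grown in RPMI 1640 with 10% FBS. Compounds dissolved in DMSO and diluted in phosphate buffered saline, final DMSO under 1%. Duplicate wells seeded from culture at 6 × 10⁴ cells/ml. Incubated 48 h at 37 °C, humidified, 5% CO2. Cells diluted tenfold in saline and Coulter-counted. Percent growth inhibition computed against PBS/DMSO controls.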

A549 = test: Growth inhibition of human A549/ATCC cells at 10 uM after 48 hrs by coulter counter analysis; conditions: A549, 48 h, read-out: GI; method in brief: as §1
NCI-H226 = test: Growth inhibition of human NCI-H226 cells at 10 uM after 48 hrs by coulter counter analysis; conditions: NCI-H226, 48 h, read-out: GI; method in brief: as §1
NCI-H322M = test: Growth inhibition of human NCI-H322M cells at 10 uM after 48 hrs by coulter counter analysis; conditions: read-out: GI; method in brief: as §1
NCI-H460 = test: Growth inhibition of human NCI-H460 cells at 10 uM after 48 hrs by coulter counter analysis; conditions: NCI-H460, 48 h, read-out: GI; method in brief: as §1
NCI-H522 = test: Growth inhibition of human NCI-H522 cells at 10 uM after 48 hrs by coulter counter analysis; conditions: NCI-H522, 48 h, read-out: GI; method in brief: as §1
COLO 205 = test: Growth inhibition of human COLO205 cells at 10 uM after 48 hrs by coulter counter analysis; conditions: COLO 205, 48 h, read-out: GI; method in brief: as §1
HCC 2998 = test: Growth inhibition of human HCC2998 cells at 10 uM after 48 hrs by coulter counter analysis; conditions: HCC 2998, 48 h, read-out: GI; method in brief: as §1
HCT-116 = test: Growth inhibition of human HCT116 cells at 10 uM after 48 hrs by coulter counter analysis; conditions: HCT-116, 48 h, read-out: GI; method in brief: as §1
HCT-15 = test: Growth inhibition of human HCT15 cells at 10 uM after 48 hrs by coulter counter analysis; conditions: HCT-15, 48 h, read-out: GI; method in brief: as §1
HT-29 = test: Growth inhibition of human HT-29 cells at 10 uM after 48 hrs by coulter counter analysis; conditions: HT-29, 48 h, read-out: GI; method in brief: as §1
KM12 = test: Growth inhibition of human KM12 cells at 10 uM after 48 hrs by coulter counter analysis; conditions: KM12, 48 h, read-out: GI; method in brief: as §1
SW-620 = test: Growth inhibition of human SW620 cells at 10 uM after 48 hrs by coulter counter analysis; conditions: SW-620, 48 h, read-out: GI; method in brief: as §2
SF-268 = test: Growth inhibition of human SF268 cells at 10 uM after 48 hrs by coulter counter analysis; conditions: SF-268, 48 h, read-out: GI; method in brief: as §1
SF-539 = test: Growth inhibition of human SF539 cells at 10 uM after 48 hrs by coulter counter analysis; conditions: SF-539, 48 h, read-out: GI; method in brief: as §1
SNB-75 = test: Growth inhibition of human SNB75 cells at 10 uM after 48 hrs by coulter counter analysis; conditions: SNB-75, 48 h, read-out: GI; method in brief: as §2
LOX IMVI = test: Growth inhibition of human LOXIMVI cells at 10 uM after 48 hrs by coulter counter analysis; conditions: read-out: GI; method in brief: as §1
M14 = test: Growth inhibition of human M14 cells at 10 uM after 48 hrs by coulter counter analysis; conditions: M14, 48 h, read-out: GI; method in brief: as §1
MDA-MB-435 = test: Growth inhibition of human MDA-MB-435 cells at 10 uM after 48 hrs by coulter counter analysis; conditions: MDA-MB-435, 48 h, read-out: GI; method in brief: as §1
SK-MEL-28 = test: Growth inhibition of human SK-MEL-28 cells at 10 uM after 48 hrs by coulter counter analysis; conditions: SK-MEL-28, 48 h, read-out: GI; method in brief: as §1
SK-MEL-5 = test: Growth inhibition of human SK-MEL-5 cells at 10 uM after 48 hrs by coulter counter analysis; conditions: SK-MEL-5, 48 h, read-out: GI; method in brief: as §1
IGROV-1 = test: Growth inhibition of human IGROV1 cells at 10 uM after 48 hrs by coulter counter analysis; conditions: IGROV-1, 48 h, read-out: GI; method in brief: as §1
OVCAR-4 = test: Growth inhibition of human OVCAR4 cells at 10 uM after 48 hrs by coulter counter analysis; conditions: OVCAR-4, 48 h, read-out: GI; method in brief: as §1
[1] = Growth inhibition of human NCI-ADR-RES cells at 10 uM after 48 hrs by coulter counter analysis; conditions: read-out: GI; method in brief: as §1
786-0 = test: Growth inhibition of human 786-0 cells at 10 uM after 48 hrs by coulter counter analysis; conditions: 786-0, 48 h, read-out: GI; method in brief: as §1
ACHN = test: Growth inhibition of human ACHN cells at 10 uM after 48 hrs by coulter counter analysis; conditions: read-out: GI; method in brief: as §1
CAKI-1 = test: Growth inhibition of human Caki1 cells at 10 uM after 48 hrs by coulter counter analysis; conditions: CAKI-1, 48 h, read-out: GI; method in brief: as §1
RXF 393 = test: Growth inhibition of human RXF393 cells at 10 uM after 48 hrs by coulter counter analysis; conditions: RXF 393, 48 h, read-out: GI; method in brief: as §1
PC-3 = test: Growth inhibition of human PC3 cells at 10 uM after 48 hrs by coulter counter analysis; conditions: PC-3, 48 h, read-out: GI; method in brief: as §1
DU-145 = test: Growth inhibition of human DU145 cells at 10 uM after 48 hrs by coulter counter analysis; conditions: DU-145, 48 h, read-out: GI; method in brief: as §1
MCF7 = test: Growth inhibition of human MCF7 cells at 10 uM after 48 hrs by coulter counter analysis; conditions: MCF7, 48 h, read-out: GI; method in brief: as §1
MDA-MB-231 = test: Growth inhibition of human MDA-MB-231 cells at 10 uM after 48 hrs by coulter counter analysis; conditions: MDA-MB-231, 48 h, read-out: GI; method in brief: as §1
[2] = Growth inhibition of human Hs 578T cells at 10 uM after 48 hrs by coulter counter analysis; conditions: read-out: GI; method in brief: as §1

Question: What does the source list for `CCOC(=O)c1sc(NC(=O)CN(C)C)nc1C`?
Answer: inhibition of growth at 10 µM (MOLT-4): < 10%; inhibition of growth at 10 µM (RPMI-8226): < 10%; inhibition of growth at 10 µM (SR): < 10%; inhibition of growth at 10 µM (A549): < 10%; inhibition of growth at 10 µM (NCI-H226): < 10%; inhibition of growth at 10 µM (NCI-H322M): < 10%; inhibition of growth at 10 µM (NCI-H460): < 10%; inhibition of growth at 10 µM (NCI-H522): < 10%; inhibition of growth at 10 µM (COLO 205): < 10%; inhibition of growth at 10 µM (HCC 2998): < 10%; inhibition of growth at 10 µM (HCT-116): < 10%; inhibition of growth at 10 µM (HCT-15): < 10%; inhibition of growth at 10 µM (HT-29): < 10%; inhibition of growth at 10 µM (KM12): < 10%; inhibition of growth at 10 µM (SW-620): < 10%; inhibition of growth at 10 µM (SF-268): < 10%; inhibition of growth at 10 µM (SF-539): < 10%; inhibition of growth at 10 µM (SNB-75): < 10%; inhibition of growth at 10 µM (LOX IMVI): < 10%; inhibition of growth at 10 µM (M14): < 10%; inhibition of growth at 10 µM (MDA-MB-435): < 10%; inhibition of growth at 10 µM (SK-MEL-28): < 10%; inhibition of growth at 10 µM (SK-MEL-5): < 10%; inhibition of growth at 10 µM (IGROV-1): < 10%; inhibition of growth at 10 µM (OVCAR-4): < 10%; inhibition of growth at 10 µM [1]: < 10%; inhibition of growth at 10 µM (786-0): < 10%; inhibition of growth at 10 µM (ACHN): < 10%; inhibition of growth at 10 µM (CAKI-1): < 10%; inhibition of growth at 10 µM (RXF 393): < 10%; inhibition of growth at 10 µM (PC-3): < 10%; inhibition of growth at 10 µM (DU-145): < 10%; inhibition of growth at 10 µM (MCF7): < 10%; inhibition of growth at 10 µM (MDA-MB-231): < 10%; inhibition of growth at 10 µM [2]: < 10%

Question: For `Cc1cnc(NC(=O)CCN2CCN(c3ccccc3)CC2)s1`, which inhibition of growth at 10 µM (MOLT-4) is on record?
Answer: < 10%

Question: What about the inhibition of growth at 10 µM (RPMI-8226) of the same compound?
Answer: < 10%

Question: What about the inhibition of growth at 10 µM (SR) of the same compound?
Answer: 14.3%

Question: And the inhibition of growth at 10 µM (A549)?
Answer: < 10%

Question: And the inhibition of growth at 10 µM (NCI-H226)?
Answer: < 10%

Question: And the inhibition of growth at 10 µM (NCI-H322M)?
Answer: < 10%

Question: And the inhibition of growth at 10 µM (NCI-H460)?
Answer: < 10%

Question: What about the inhibition of growth at 10 µM (NCI-H522) of the same compound?
Answer: < 10%

Question: What about the inhibition of growth at 10 µM (COLO 205) of the same compound?
Answer: < 10%

Question: And the inhibition of growth at 10 µM (HCC 2998)?
Answer: < 10%

Question: What about the inhibition of growth at 10 µM (HCT-116) of the same compound?
Answer: < 10%

Question: What about the inhibition of growth at 10 µM (HCT-15) of the same compound?
Answer: < 10%

Question: And the inhibition of growth at 10 µM (HT-29)?
Answer: < 10%

Question: And the inhibition of growth at 10 µM (KM12)?
Answer: < 10%

Question: What about the inhibition of growth at 10 µM (SW-620) of the same compound?
Answer: < 10%

Question: And the inhibition of growth at 10 µM (SF-268)?
Answer: < 10%

Question: And the inhibition of growth at 10 µM (SF-539)?
Answer: < 10%

Question: And the inhibition of growth at 10 µM (SNB-75)?
Answer: < 10%

Question: What about the inhibition of growth at 10 µM (LOX IMVI) of the same compound?
Answer: < 10%

Question: And the inhibition of growth at 10 µM (M14)?
Answer: < 10%

Question: And the inhibition of growth at 10 µM (MDA-MB-435)?
Answer: < 10%

Question: And the inhibition of growth at 10 µM (SK-MEL-28)?
Answer: < 10%

Question: What about the inhibition of growth at 10 µM (SK-MEL-5) of the same compound?
Answer: < 10%

Question: And the inhibition of growth at 10 µM (IGROV-1)?
Answer: < 10%

Question: And the inhibition of growth at 10 µM (OVCAR-4)?
Answer: < 10%

Question: And the inhibition of growth at 10 µM [1]?
Answer: < 10%

Question: What about the inhibition of growth at 10 µM (786-0) of the same compound?
Answer: < 10%

Question: What about the inhibition of growth at 10 µM (ACHN) of the same compound?
Answer: < 10%

Question: What about the inhibition of growth at 10 µM (CAKI-1) of the same compound?
Answer: < 10%

Question: What about the inhibition of growth at 10 µM (RXF 393) of the same compound?
Answer: < 10%

Question: What about the inhibition of growth at 10 µM (PC-3) of the same compound?
Answer: < 10%

Question: What about the inhibition of growth at 10 µM (DU-145) of the same compound?
Answer: < 10%

Question: What about the inhibition of growth at 10 µM (MCF7) of the same compound?
Answer: < 10%

Question: And the inhibition of growth at 10 µM (MDA-MB-231)?
Answer: < 10%

Question: And the inhibition of growth at 10 µM [2]?
Answer: < 10%
